DENV2 CPE – inhibitors of DENV2 cytopathic effect, primary screen, cell-based, plate reader, single concentration; DENV2-infected cells, cytopathic effect rescue; CPE inhibition, % at 9.99 µM; 1.7% of 350,000 active; AID 651640, 2012; in the data active = CPE inhibition above about 20%, passing the limit was not always enough; tested in BHK-21 cells;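 note: 0% = median of neutral control wells and 100% = median of positive control wells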
E-selectin induc – E-selectin induction in HUVECs, primary screen, imaging, HUVEC, immunofluorescence imaging, single point. P16581. normalized: neutral wells 0, TNF-alpha wells 100. activation, % at 7.58 µM. 0.37% of 260,000 active;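 active = mean E-selectin-positive cell signal at least 10% of the positive control, reached in at least 60% of replicates, without over 20% cell loss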
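Test system – human umbilical vein endothelial cells (HUVEC), E-selectin induction · Input – 3,000 HUVEC seeded per well · Buffer or medium – EGM-2, gelatin · Compound dosing – single-point compound dose · Detection – immunofluorescence imaging · Measure – percent E-selectin-positive cells · Controls – TNF-alpha high, DMSO low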
C2C12 statin – suppressors of statin myotoxicity in C2C12 myotubes, primary screen, cell-based, single point, plate reader; C2C12 myotubes + simvastatin, ATP luminescence, 48 h; scaled: DMSO 0, geranylgeraniol control 100; AID 602340, 2012; rescue of ATP level, % at 7.49 µM; 0.78% of 330,000 active;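 active = mean ATP rescue above about 67%, or every replicate alone reaching that limit, limit read from the data, passing the limit was not always enough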;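 note: myotubes were challenged with 10 µM simvastatin during compound exposure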
Numbers without * were called inactive; x = no result given. Shown are actives, neighbours in structure and some others; about 2.2% of the full set was active somewhere.

SMILES	DENV2 CPE	E-selectin induc	C2C12 statin
CCCNC(=O)N1C[C@@H](O)COC[C@H]2O[C@H](CC(=O)NCc3ccncn3)CC[C@@H]21	-4	0	1
C[C@H]1CCCCO[C@H](CN(C)S(=O)(=O)c2ccc(Cl)cc2)[C@@H](C)CN([C@@H](C)CO)C(=O)c2cc(NC(=O)Cc3ccccc3)ccc2O1	109*	0	x
CN1CCN(c2ccc(NC(=O)c3ccc([N+](=O)[O-])o3)cc2Cl)CC1	0	x	94*
O=C(Nc1ccc(-c2ccccc2)cc1)c1ccc2c(c1)S(=O)(=O)c1ccccc1C2=O	-16	0	-13
CNC(=O)C[C@H]1CC[C@@H]2[C@H](COc3ccc(NS(=O)(=O)c4ccccc4C)cc3C(=O)N2C)O1	6	0	-6
Cc1cccc(-c2ccc([C@H]3[C@H](CO)N4CCCCN(S(=O)(=O)c5cccc(C)c5)C[C@@H]34)cc2)c1	-4	-1	x
CO[C@@H]1CN(C)C(=O)c2ccc(NC(=O)Nc3cc(F)ccc3F)cc2OC[C@@H](C)N(C(=O)c2cnccn2)C[C@H]1C	-5	0	11
NC(=O)[C@@H]1CCCN1C(=O)[C@H](CCc1ccccc1)NC(=O)[C@H]1O[C@@H](n2cnc3c(N)ncnc32)[C@H](O)[C@@H]1O	40*	0	x
COc1cccc(S(=O)(=O)N(C)C[C@H]2OCc3ccccc3-c3c(n(C)c4ccccc34)C(=O)N([C@H](C)CO)C[C@H]2C)c1	18	0	80*
C[C@H]1CN([C@@H](C)CO)S(=O)(=O)c2ccc(-c3ccccc3)cc2O[C@H]1CN(C)C(=O)Nc1ccccc1F	-8	0	47
Cc1cccc(OCC(=O)Nc2cc(C)ccc2O)c1	x	x	113*
Cc1c(NC(=O)c2ccc(COc3ccc4ccccc4c3)o2)c(=O)n(-c2ccccc2)n1C	3	x	-14
CNC[C@@H]1Oc2c(NC(=O)C3CC3)cccc2C(=O)N([C@H](C)CO)C[C@H]1C	-3	1	1
CCC(=O)N(C)C[C@H]1Oc2cc(-c3ccncc3)ccc2S(=O)(=O)N([C@@H](C)CO)C[C@@H]1C	-6	0	-19
CCC(=O)N1CC2(C1)[C@@H](c1ccccc1)[C@H](CO)N2C(=O)c1cccnc1	72*	0	x
Cc1[nH]c2ccccc2c1/C=N/NC(=O)c1cccc([N+](=O)[O-])c1	1	57*	x
C[C@H]1CN([C@@H](C)CO)C(=O)c2cc(Br)cnc2O[C@H]1CN(C)C(=O)C1CCOCC1	24*	1	7
COc1cccc(NC(=O)Nc2ccc3c(c2)OC[C@H](C)NC[C@@H](C)[C@@H](OC)CN(C)C3=O)c1	5	0	-3
CN1C(=O)C(=O)/C(=C(/O)c2ccccc2)C1c1ccc(Br)cc1 (centres undefined)	6	x	-4
COc1ccc(S(=O)(=O)Nc2ccc3c(c2)C(=O)N([C@@H](C)CO)C[C@@H](C)[C@@H](CN(C)C(=O)Cc2ccccc2)OCCCC[C@@H](C)O3)cc1	21*	0	x
Cc1cc(C(=O)Nc2ccc3c(c2)C(=O)N(C)[C@H]2CC[C@@H](CC(=O)N[C@@H](C)c4ccccc4)O[C@H]2CO3)no1	97*	0	10
COc1ccc(NC(=O)N(C)C[C@H]2OCCCC[C@@H](C)Oc3ccc(NC(=O)CCC(F)(F)F)cc3C(=O)N([C@@H](C)CO)C[C@@H]2C)cc1	-9	0	-15
O=C1NC(c2ccccc2)CCO1 (centres undefined)	-20	0	0
C[C@@H]1CN([C@H](C)CO)C(=O)c2cc(NC(=O)Cc3ccccc3)ccc2O[C@@H]1CN(C)Cc1ccc(-c2ccccc2)cc1	x	-1	x
Cc1ccc(NC(=O)c2ccccc2N(C)S(C)(=O)=O)cc1C	x	x	106*
CCc1c(C)[nH]c2ccc(C)cc2c1=O	x	x	-25
CO[C@H]1CN(C)C(=O)c2cc(NC(=O)CC(F)(F)F)ccc2OC[C@H](C)N(CCC(F)(F)F)C[C@@H]1C	-5	4	-9
